Laboratory results: ChEMBL document CHEMBL1124823, “Antimitotic agents: synthesis of imidazo[4,5-c]pyridin-6-ylcarbamates and imidazo[4,5-b]pyridin-5-ylcarbamates” (J Med Chem, 1990)

How the values were obtained:
Mus musculus [1] = experiment: Increase in life span (ILS) in mice implanted intraperitoneally with lymphocytic leukemia P388 cells at a nontoxic dose of 200 mg/kg; type: functional; details: P388, ip, route intraperitoneal
L1210 [2] = experiment: The compound was tested for cell growth inhibitory activity against lymphoid leukemia L1210 cell line.; type: functional, cell-based; details: Mus musculus
Summary of the method: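 Cultured lymphoid leukemia L1210 cells were grown with agent for 48 h. The value is the micromolar concentration that inhibits proliferation to 50% of control growth.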

L1210 [3] = experiment: Concentration that causes a mitotic index (number of cells in mitosis divided by total cells) of cultured lymphoid leukemia L1210 cells.; type: functional, Mus musculus
Summary of the method: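 Cultured lymphoid leukemia L1210 cells were exposed to agent for 12 h. Mitotic index was taken as the number of cells in mitosis divided by total cells. The value is the micromolar concentration giving a mitotic index of 0.5.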

Mus musculus [4] = experiment: Increase in life span (ILS) in mice implanted intraperitoneally with lymphocytic leukemia P388 cells at a nontoxic dose of 2 mg/kg; type: functional; details: P388, ip, route intraperitoneal
Mus musculus [5] = experiment: Increase in life span (ILS) in mice implanted intraperitoneally with lymphocytic leukemia P388 cells at a nontoxic dose of 100 mg/kg; type: functional; details: P388, ip, route intraperitoneal
Mus musculus [6] = experiment: Increase in life span (ILS) in mice implanted intraperitoneally with lymphocytic leukemia P388 cells at a nontoxic dose of 100 mg/kg; toxic dose by weight loss when repeated; type: functional; details: P388, ip, route intraperitoneal
Mus musculus [7] = experiment: Increase in life span (ILS) in mice implanted intraperitoneally with lymphocytic leukemia P388 cells at a nontoxic dose of 50 mg/kg; type: functional; details: P388, ip, route intraperitoneal
Mus musculus [8] = experiment: Increase in life span (ILS) in mice implanted intraperitoneally with lymphocytic leukemia P388 cells at a nontoxic dose of 200 mg/kg; toxic dose by weight loss when repeated; type: functional; details: P388, ip, route intraperitoneal

SMILES	IC50 (L1210 [2]) [nM]	MI0.5 (L1210 [3]) [µM]	further results
CCOC(=O)Nc1cc2[nH]c(-c3ccccc3)nc2c(N)n1	900	8	ILS at 200 mg/kg (Mus musculus [1]): 0%
CCOC(=O)Nc1cc2c(c(N)n1)N=C(c1ccccc1)CN2	–	0.0028	ILS at 2 mg/kg (Mus musculus [4]): 51%
CCOC(=O)Nc1cc(N(C)/N=C/c2ccccc2)c2nc[nH]c2n1	3100	–	–
CCOC(=O)Nc1cc(N/N=C/c2ccccc2)c2[nH]c(SCc3ccccc3)nc2n1	46000	–	–
CCOC(=O)Nc1cc2c(nc(SCc3ccc(OC)cc3)n2N)c(N)n1	60	–	ILS at 100 mg/kg (Mus musculus [5]): 24%
CCOC(=O)Nc1cc(N/N=C/c2ccccc2)c2[nH]cnc2n1	250	0.94	ILS at 100 mg/kg (Mus musculus [6]): 46%
CCOC(=O)Nc1cc(N/N=C/c2ccccc2)c(N)c(N)n1	4600	15	ILS at 50 mg/kg (Mus musculus [7]): 4%
CCOC(=O)Nc1cc2c(nc(SCc3ccc4c(c3)OCO4)n2N)c(N)n1	170	–	ILS at 100 mg/kg (Mus musculus [5]): 25%
CCOC(=O)Nc1cc(N/N=C/c2ccccc2)c2[nH]c(S)nc2n1	1500	5.5	ILS at 200 mg/kg (Mus musculus [1]): 10%
CCOC(=O)Nc1cc2c(nc(SCc3ccccc3)n2N)c(N)n1	600	1.6	ILS at 200 mg/kg (Mus musculus [8]): 39%
CCOC(=O)Nc1cc2c(ncn2/N=C/c2ccccc2)c(N)n1	150	0.61	ILS at 100 mg/kg (Mus musculus [6]): 39%
CCOC(=O)Nc1cc2c(nc(S)n2N)c(N)n1	> 30000	–	–
CCOC(=O)Nc1cc2c(nc(SCc3ccccc3)n2/N=C/c2ccccc2)c(N)n1	50000	–	–
CCOC(=O)Nc1cc2c(nc(S)n2/N=C/c2ccccc2)c(N)n1	470	11	ILS at 200 mg/kg (Mus musculus [1]): 6%
